Data taken from ChEMBL document CHEMBL4024760, “Specific Inhibition of Bacterial β-Glucuronidase by Pyrazolo[4,3-c]quinoline Derivatives via a pH-Dependent Manner To Suppress Chemotherapy-Induced Intestinal Toxicity” (J Med Chem, 2017).
Calls of active or inactive are those of the source. The rule behind the calls is not given here.

Key:
Escherichia coli [1] = experiment: Inhibition of N-terminal His-tagged Escherichia coli beta-glucuronidase expressed in Escherichia coli BL21 (DE3) assessed as residual activity using pNPG as substrate at 10 uM preincubated for 30 mins followed by substrate addition measured after 1 hr relative to control
Summary of the method: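 Purified E. coli βG (20 ng) preincubated with 10 μM compound for 30 min at 37 °C in PBS pH 7.5 with 10% DMSO and 0.05% BSA. pNPG (20 mM stock) then added for 1 h, quenched with 2 N NaOH, and read at OD405. Result given as % activity versus a 10% DMSO control; n = 3.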

beta-glucuronidase = molecular target: T1, beta-glucuronidase (Homo sapiens, UniProt P08236); experiment: Inhibition of N-terminal His-tagged human beta-glucuronidase expressed in Escherichia coli BL21 (DE3) assessed as residual activity using pNPG as substrate at 10 uM preincubated for 30 mins followed by substrate addition measured after 1 hr relative to control; settings: probe pNPG, read-out: Activity
T1 sequence (P08236 whole entry): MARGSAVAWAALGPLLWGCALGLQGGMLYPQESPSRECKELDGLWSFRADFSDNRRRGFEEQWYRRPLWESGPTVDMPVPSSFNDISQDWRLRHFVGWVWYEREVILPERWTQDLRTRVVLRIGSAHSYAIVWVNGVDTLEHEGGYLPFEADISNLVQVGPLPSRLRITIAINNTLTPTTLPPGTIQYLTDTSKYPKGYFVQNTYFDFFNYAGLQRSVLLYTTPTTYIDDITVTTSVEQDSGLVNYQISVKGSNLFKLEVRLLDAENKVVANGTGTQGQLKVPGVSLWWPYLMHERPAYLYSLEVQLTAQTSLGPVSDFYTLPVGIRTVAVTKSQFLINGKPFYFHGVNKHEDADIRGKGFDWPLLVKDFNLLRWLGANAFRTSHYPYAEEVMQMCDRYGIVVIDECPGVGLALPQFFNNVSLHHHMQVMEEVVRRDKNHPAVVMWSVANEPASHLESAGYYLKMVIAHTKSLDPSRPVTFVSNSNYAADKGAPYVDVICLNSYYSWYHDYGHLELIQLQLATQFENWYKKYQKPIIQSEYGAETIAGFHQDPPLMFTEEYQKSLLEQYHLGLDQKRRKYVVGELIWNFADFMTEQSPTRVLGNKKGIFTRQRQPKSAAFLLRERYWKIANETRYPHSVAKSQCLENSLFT

[2] = Inhibition of N-terminal His-tagged Escherichia coli beta-glucuronidase expressed in Escherichia coli BL21 (DE3) using pNPG as substrate preincubated for 30 mins followed by substrate addition measured after 1 hr
Summary of the method: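 Purified E. coli βG (20 ng) preincubated 30 min at 37 °C with compound (0.64–10 000 nM) in PBS pH 7.5 containing 10% DMSO and 0.05% BSA. pNPG (20 mM stock) then added for 1 h, quenched with 2 N NaOH, and pNP read at 405 nm. IC50 derived from a four-parameter curve fit; SD of n = 3.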

[3] = system: Escherichia coli BL21(DE3); experiment: Inhibition of beta-glucuronidase in Escherichia coli BL21 (DE3) using pNPG as substrate at 50 uM preincubated for 30 mins followed by substrate addition measured after 1 hr relative to control
Summary of the method: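 BL21(DE3) E. coli grown overnight and diluted to OD600 0.1 in LB. Cells treated with compound (50, 10 or 2 μM) for 30 min at 37 °C, then pNPG (40 mM stock) added for 1 h. Cells pelleted at 6000g; supernatant quenched with NaOH and read at OD405. Activity given as % of a 1% DMSO control.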

Escherichia coli [4] = experiment: Toxicity against Escherichia coli BL21(DE3) assessed as effect on cell growth at 100 uM after 6 hrs
Summary of the method: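 BL21(DE3) E. coli (diluted to OD600 0.1 in LB after overnight growth) incubated with compound at a final 100 μM, shaking at 37 °C for 6 h. Growth measured by OD600; viability given as % of the untreated control.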

Escherichia coli [5] = experiment: Inhibition of intestinal Escherichia coli beta-glucuronidase in Balb/cJ mouse using FDGIcU as substrate at 3 mg/kg, po for 5 days measured on day 5 post last dose 120 mins after probe administration; format: organism-based
Summary of the method: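 BALB/cJ mice were gavaged with inhibitor at 3 mg/kg/day or DDW (200 μL) for 5 days. FDGlcU probe (500 μg/100 μL) given orally 30 min after the fifth dose. Intestinal fluorescein imaged in vivo 120 min after the probe (ex 490/em 525 nm) and quantified as average radiance; n = 6; two-tailed t test.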

Escherichia coli [6] = experiment: Inhibition of Escherichia coli beta-glucuronidase in Balb/cJ mouse feces using pNPG as substrate at 3 mg/kg, po for 5 days measured on day 5 post last dose after 1 hr; format: organism-based
Summary of the method: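 Mice gavaged with inhibitor at 3 mg/kg/day or DDW for 5 days. Fresh feces homogenized 1:9 w/v in assay buffer, mixed with assay buffer and 20 mM pNPG (stock), incubated 37 °C for 1 h, centrifuged, quenched with 2 N NaOH, and pNP read at OD405; n = 6; two-tailed t test.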

Mus musculus [7] = experiment: Protection against CPT-11 induced intestinal toxicity in Balb/cJ mouse assessed as reduction in intestinal tissue damage at 3 mg/kg/day, po starting from 2 days before 50 mg/kg/day, ip CPT-11 administration for 10 consecutive days by hematoxylin and eosin staining based method; format: functional, organism-based
Summary of the method: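 Inhibitor given orally to BALB/cJ mice at 3 mg/kg/day in DDW (200 μL/day for controls), starting 2 days before CPT-11. CPT-11 50 mg/kg or saline given ip for 10 consecutive days. Jejunum, ileum and colon sections then H&E-stained and examined for villus and crypt destruction; 3–5 mice per group.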

Mus musculus [8] = experiment: Protection against CPT-11 induced intestinal toxicity in Balb/cJ mouse transplanted with mouse CT26 cells assessed as reduction in diarrhea level at 3 mg/kg/day administered via oral gavage for 18 days starting from 2 days before 50 mg/kg/day, ip CPT-11 dosing from day 2 measured every other day up to 18 days; format: functional; set-up: scale not given: the % may be the effect or the level left
Summary of the method: (§1)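 CT26 tumour-bearing BALB/c mice (cells inoculated day −8). Inhibitor given orally at 3 mg/kg/day in DDW (dosing solution 0.3 mg/mL) from day −2 onward. Daily ip CPT-11 50 mg/kg or saline from day 0. Tumour growth, body weight and diarrhea score (0 solid to 3 watery with severe perianal staining) recorded every other day; severity distribution on day 18. n = 6 mice/group; two-way ANOVA.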

CT26 = experiment: Effect on CPT-11 induced antitumor activity against mouse CT26 cells transplanted in Balb/cJ mouse assessed as reduction in tumor volume at 3 mg/kg/day administered via oral gavage for 18 days starting from 2 days before 50 mg/kg/day, ip CPT-11 dosing from day 2 measured every other day up to 18 days; format: functional, organism-based; summary of the method: as §1
Mus musculus [9] = experiment: Effect on systemic metabolism of CPT-11 in mouse CT26 cells transplanted Balb/cJ mouse assessed as effect on CPT-11-induced weight loss at 3 mg/kg/day administered via oral gavage for 18 days starting from 2 days before 50 mg/kg/day, ip CPT-11 dosing from day 2 measured every other day up to 18 days; format: functional, organism-based; summary of the method: as §1
Escherichia coli [10] = experiment: Inhibition of N-terminal His-tagged Escherichia coli beta-glucuronidase expressed in Escherichia coli BL21 (DE3) using pNPG as substrate at 10 uM at pH 6.5
Summary of the method: (§2)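 Purified E. coli βG assay at 10 μM compound, with PBS replaced by Na2HPO4 (0.2 M)/citric acid (0.1 M) buffer mixtures at each pH. Enzyme preincubated with compound 30 min at 37 °C, then pNPG added for 1 h; NaOH-quenched pNP read at 405 nm. Activity given relative to a 10% DMSO control at the same pH; n = 3.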

Escherichia coli [11] = experiment: Inhibition of N-terminal His-tagged Escherichia coli beta-glucuronidase expressed in Escherichia coli BL21 (DE3) using pNPG as substrate at 10 uM at pH 6.0; summary of the method: as §2
Escherichia coli [12] = experiment: Inhibition of N-terminal His-tagged Escherichia coli beta-glucuronidase expressed in Escherichia coli BL21 (DE3) using pNPG as substrate at 10 uM at pH 5.5; summary of the method: as §2
Escherichia coli [13] = experiment: Inhibition of N-terminal His-tagged Escherichia coli beta-glucuronidase expressed in Escherichia coli BL21 (DE3) using pNPG as substrate at 10 uM at pH 7.5; summary of the method: as §2

Row | Activity (Escherichia coli [1]) [%] | activity at 1 h, 10 µM (beta-glucuronidase) [%] | IC50 [2] [nM] | inhibition [3] [%] | inhibition (Escherichia coli [10]) [%] | inhibition (Escherichia coli [11]) [%] | inhibition (Escherichia coli [12]) [%] | inhibition (Escherichia coli [13]) [%] | Structure (SMILES) | Activity (Escherichia coli [4]) | inhibition (Escherichia coli [5]) [%] | inhibition (Escherichia coli [6]) | Activity (Mus musculus [7]) | Activity (Mus musculus [8]) [%] | Activity (CT26) | Activity (Mus musculus [9])
1 | 5.59 | 101 | 136 | > 80 | 90 | 80 | 50 | 90 | Nc1n[nH]c2c1c(Nc1ccc(F)cc1)nc1ccccc12 | Non-Toxic | 75 | Active | Active | 50 | inactive | inactive
2 | 4.78 | 100 | 37.3 | > 80 | – | – | – | – | Cc1ccc(Nc2nc3ccccc3c3[nH]nc(N)c23)cc1 | Non-Toxic | 40 | Active | – | – | – | –
